Results as given in ChEMBL document CHEMBL1149780, “Unsaturated fluoro-ketopyranosyl nucleosides: synthesis and biological evaluation of 3-fluoro-4-keto-beta-d-glucopyranosyl derivatives of N(4)-benzoyl cytosine and N(6)-benzoyl adenine” (Eur J Med Chem, 2008).
pIC50: −log10 of the molar value.

Tests used:
[1] = Ratio of CC50 for Caco-2 cells to IC50 for rotavirus infected human Caco2 cells assessed as inhibition of infectivity following virus attachment
Caco-2 [2] = assay: Cytotoxicity against human Caco-2 cells after 72 hrs; format: functional; details: Caco-2, 72 h
Procedure, shortened: (§1)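 Caco-2, H4 (normal intestinal), MCF-7 and skin melanoma cells seeded at 6 × 10^6 cells per plate, given 3-fold serial dilutions (top 0.5 mg/mL; DMSO below 0.1%), 37 °C, 72 h.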

[3] = Cytotoxicity against human melanoma cells after 72 hrs; format: functional; details: Melanoma cell; procedure, shortened: as §1
Rotavirus = assay: Antiviral activity against gastrointestinal rotavirus in human Caco-2 cells assessed as inhibition of infectivity following virus attachment; format: functional, organism-based
Procedure, shortened: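 Caco-2 monolayers washed, exposed to rotavirus RF strain (1.5 TCID50/mL, 100 µL/well) for 1 h at 37 °C, 5% CO2; unbound virus washed off, then 3-fold serial compound dilutions added (top 0.5 mg/mL; DMSO below 0.1%).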

MCF7 [4] = assay: Tumor selectivity index, CC50 for human H4 cells to CC50 for human MCF7 cells; format: functional
MCF7 [5] = assay: Cytotoxicity against human MCF7 cells after 72 hrs; format: functional; details: MCF7, 72 h; procedure, shortened: as §1
Caco-2 [6] = assay: Growth inhibition of human Caco-2 cells; format: functional, cell-based
Procedure, shortened: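 Colony-formation assay: Caco-2 seeded at 10 cells/well in DMEM-10% FBS, given 3-fold dilutions (top 0.5 mg/mL), incubated 10 days at 37 °C. Colonies counted; colony number in treated (n = 2) vs control wells (n = 24) as %; IC50 from concentration-effect curve.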

H4 [7] = assay: Tumor selectivity index, CC50 for human H4 cells to CC50 for human melanoma cells; format: functional
H4 [8] = assay: Cytotoxicity against human H4 cells after 72 hrs; format: functional; details: H4, 72 h; procedure, shortened: as §1
H4 [9] = assay: Tumor selectivity index, CC50 for human H4 cells to CC50 for human Caco-2 cells; format: functional

SMILES | Ratio CC50/IC50 [1] | CC50 (Caco-2 [2]) | CC50 [3] | pIC50 (Rotavirus) | Ratio (MCF7 [4]) | CC50 (MCF7 [5]) | pIC50 (Caco-2 [6]) | Ratio (H4 [7]) | CC50 (H4 [8]) | Ratio (H4 [9])
Cc1cn([C@H]2C[C@H](N=[N+]=[N-])[C@@H](CO)O2)c(=O)[nH]c1=O [ZIDOVUDINE] | 2.5 | 56.1 µM | – | – | – | – | – | – | – | –
O=C(Nc1ncnc2ncn([C@H]3C=C(F)C(=O)[C@@H](COC(c4ccccc4)(c4ccccc4)c4ccccc4)O3)c12)c1ccccc1 | 0.04 | 31.9 µM | 9.5 µM | 3.10 | 84.1 | 9.5 µM | 5.96 | 84.1 | 799 µM | 25
O=c1[nH]cc(F)c(=O)[nH]1 [FLUOROURACIL] | – | – | – | – | 5 | – | – | 83.4 | – | 10
